{"source": "paper PMC10339699", "about": "(Clinical and Translational Science, 2023)", "key": {"[1]": {"settings": "previous bioavailability study; ref PRN1008‐006, unpublished data; cited from earlier work"}, "[2]": {"assay": "Part 2: urinary excretion of unchanged rilzabrutinib", "type": "in vivo, human"}, "Safety and tolerability": {"assay": "Safety and tolerability", "type": "in vivo, human"}, "[3]": {"assay": "Part 1: plasma PK of rilzabrutinib after single oral 400 mg tablet", "type": "in vivo, human"}, "[4]": {"assay": "Part 2: total radioactivity PK in plasma and whole blood", "type": "in vivo, human", "settings": "part 2, plasma total radioactivity"}, "pH‐dependent solubility": {"assay": "pH‐dependent solubility", "type": "physicochemical"}, "gut flora": {"test_system": "gut flora", "assay": "Gut flora metabolism in vitro", "type": "in vitro ADME", "settings": "in vitro studies (unpublished data)"}, "[5]": {"type": "in vivo, human"}, "BTK": {"test_system": "BTK", "settings": "within 4 h of dosing, multiple dosing; cited from earlier work"}, "[6]": {"assay": "Part 1: plasma PK of [14C]‐rilzabrutinib after i.v. microtracer dose", "type": "in vivo", "settings": "male, human, iv, 100 ug"}, "[7]": {"type": "in vivo, human", "remark": "listed apart in the source"}, "[8]": {"assay": "Part 1: absolute oral bioavailability", "type": "in vivo", "settings": "male, human, plasma, 400 mg", "outline": "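Healthy subjects (n = 8) fasted overnight 10 h, then took a 400 mg oral tablet with 240 mL water. At 120 min, ~100 μg [14C]-labelled microtracer (~1 μCi) was given as an ~2-min i.v. push. K2 EDTA plasma was analysed by acetonitrile precipitation and LC-MS/MS (0.100–100 ng/mL). Noncompartmental AUC used linear-up/log-down. F was the GLSM oral/i.v. ratio with 90% CI, from a model with formulation fixed and subject random.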"}, "[9]": {"settings": "male, human, plasma, po, 400 mg"}, "[10]": {"settings": "part 1, oral 400 mg tablet (test), mixed‐effect model"}, "[11]": {"settings": "part 1, single oral 400 mg tablet, dose normalized, geometric mean (CV)"}, "[12]": {"settings": "bile collection subjects, through the last collection interval"}, "[13]": {"settings": "non‐bile collection subjects, through the last collection interval"}}, "note": "Read-outs that look alike come from different tables or passages of the source.", "data": [{"smiles": "CC(C)(/C=C(\\C#N)C(=O)N1CCC[C@@H](n2nc(-c3ccc(Oc4ccccc4)cc3F)c3c(N)ncnc32)C1)N1CCN(C2COC2)CC1", "note": "[rilzabrutinib]", "values": [{"measurement": "PK exposure after 300 mg oral solution and 400 mg tablet formulation", "setting": "[1]", "result": "comparable"}, {"measurement": "CL renal", "setting": "[2]; male, human, urine and plasma, po, 300 mg", "result": 4.05, "unit": "mL/min"}, {"measurement": "f eu (percentage of dose excreted in urine as unchanged drug)", "setting": "[2]; unchanged rilzabrutinib in urine, 0–312 h, 300 mg oral, geometric mean (CV)", "result": 3.02, "unit": "%"}, {"measurement": "Clinical laboratory evaluations, vital signs, 12‐lead electrocardiogram, physical examinations", "setting": "Safety and tolerability; both parts of the study", "result": "no clinically significant findings"}, {"measurement": "Tolerability", "setting": "Safety and tolerability; both parts of the study, healthy male subjects", "result": "well‐tolerated"}, {"measurement": "Deaths, serious adverse events, or TEAEs leading to discontinuation", "setting": "Safety and tolerability; either part of the study", "result": "No deaths, serious adverse events, or treatment emergent adverse events (TEAEs) leading to discontinuation"}, {"measurement": "Severity of TEAEs", "setting": "Safety and tolerability; entire study, except for one moderate TEAE (viral infection) not treatment related", "result": "mild"}, {"measurement": "Total number of TEAEs", "setting": "Safety and tolerability; part 1", "result": "three"}, {"measurement": "Total number of TEAEs", "setting": "Safety and tolerability; part 2", "result": 13}, {"measurement": "Subjects who reported TEAEs", "setting": "Safety and tolerability; part 2, six of 10 subjects", "result": 60, "unit": "%"}, {"measurement": "Delay in T max for tablet formulation as compared to liquid formulation", "setting": "[3]; 400 mg tablet (part 1) versus 300 mg solution (part 2)", "result": 1, "unit": "h"}, {"measurement": "AUC(0-inf)", "setting": "[3]; [9]", "result": 336, "unit": "ng·h/mL"}, {"measurement": "AUC(0-t)", "setting": "[3]; [9]", "result": 334, "unit": "ng·h/mL"}, {"measurement": "Cmax", "setting": "[3]; [9]", "result": 108, "unit": "ng/mL"}, {"measurement": "Tmax", "setting": "[3]; [9]", "result": 2.03, "unit": "h"}, {"measurement": "DN AUC0–inf, GLSM", "setting": "[3]; [10]", "result": 0.839, "unit": "ng·h/mL/mg"}, {"measurement": "DN AUC0–last, GLSM", "setting": "[3]; [10]", "result": 0.835, "unit": "ng·h/mL/mg"}, {"measurement": "DN AUC0–inf", "setting": "[3]; [11]", "result": "0.839 (62.2) [n = 8] h ng/mL/mg"}, {"measurement": "DN AUC0–last", "setting": "[3]; [11]", "result": "0.835 (62.7) [n = 8] h ng/mL/mg"}, {"measurement": "Circulating metabolite identified", "setting": "[4]", "result": "thiocyanate"}, {"measurement": "solubility", "setting": "pH‐dependent solubility", "result": 40, "unit": "µg/mL"}, {"measurement": "solubility", "setting": "pH‐dependent solubility; aqueous buffer", "result": "> 120000", "unit": "µg/mL"}, {"measurement": "Gut flora metabolism", "setting": "gut flora", "result": "high gut flora metabolism"}, {"measurement": "half-life", "setting": "[5]; male, human, plasma, po, 300 mg", "result": 2.45, "unit": "h"}, {"measurement": "CL/F", "setting": "[5]; part 2, single oral 300 mg solution, geometric mean (CV)", "result": 904, "unit": "L/h"}, {"measurement": "BTK occupancy", "setting": "BTK", "result": "greater than 90%"}, {"measurement": "Vd", "setting": "[6]", "result": 149, "unit": "L"}, {"measurement": "clearance", "setting": "[6]", "result": 968, "unit": "mL/min"}, {"measurement": "Administered radioactivity recovered in the first 192 h postdose", "setting": "[7]; bile collection subjects", "result": 87.1, "unit": "%"}, {"measurement": "Administered radioactivity recovered in bile, average", "setting": "[7]; bile collection subjects, 3-8 h postdose", "result": 6.29, "unit": "%"}, {"measurement": "Administered radioactivity recovered in feces, average", "setting": "[7]; [12]", "result": 72.7, "unit": "%"}, {"measurement": "Administered radioactivity recovered in urine, average", "setting": "[7]; [12]", "result": 5.42, "unit": "%"}, {"measurement": "Administered radioactivity recovered within the first 168 h of dosing", "setting": "[7]; non‐bile collection subjects", "result": 92.1, "unit": "%"}, {"measurement": "Administered radioactivity recovered in feces, mean", "setting": "[7]; [13]", "result": 87.0, "unit": "%"}, {"measurement": "Administered radioactivity recovered in urine, mean", "setting": "[7]; [13]", "result": 5.25, "unit": "%"}, {"measurement": "bioavailability", "setting": "[8]", "result": "< 5", "unit": "%"}]}]}
